In the library only some 29% were active in any assay of this set; here they are far more common.
CYP2C19 activ: human CYP2C19 activators, primary screen, biochemical, luminescence | Cytochrome P450 2C19 (Homo sapiens), P33261 | recombinant CYP2C19, luciferin-H EGE luminescence; stronger effect = higher value; 0 = fully inhibited enzyme, 1 = untreated enzyme | activation factor at 5 µM | 96,000 tested, under 10 active;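 active = activation factor of at least 2 at 5 µM in the primary screen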;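 note: 0 = wells with 2.5 mM tranylcypromine and 1 = vehicle-only wells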
Target sequence (P33261 whole entry, looked up): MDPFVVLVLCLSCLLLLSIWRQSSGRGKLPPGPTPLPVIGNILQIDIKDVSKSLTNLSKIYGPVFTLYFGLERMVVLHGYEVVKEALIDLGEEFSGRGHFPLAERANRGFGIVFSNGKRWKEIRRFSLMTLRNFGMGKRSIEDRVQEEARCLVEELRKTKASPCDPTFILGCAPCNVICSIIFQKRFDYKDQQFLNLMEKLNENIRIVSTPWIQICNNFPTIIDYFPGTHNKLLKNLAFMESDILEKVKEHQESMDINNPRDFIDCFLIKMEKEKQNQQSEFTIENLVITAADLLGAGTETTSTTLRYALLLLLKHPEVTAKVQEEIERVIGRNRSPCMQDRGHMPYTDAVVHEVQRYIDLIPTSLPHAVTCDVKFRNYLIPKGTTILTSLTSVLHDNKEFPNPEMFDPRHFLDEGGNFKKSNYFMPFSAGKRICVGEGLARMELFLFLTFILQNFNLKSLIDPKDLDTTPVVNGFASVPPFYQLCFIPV
CYP2C19 inh: blockers of cytochrome P450 2C19 activity – biochemical, luminescence, ADME assay, primary screen; P33261; CYP2C19 Supersomes, luciferin-H EGE luminescence, 30 min; inhibition, % at 5 µM; 21% of 96,000 active;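 active = CYP2C19 inhibition above a set limit at 5 µM in the primary screen, cut at about 50% in these data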;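 note: plate controls were negative control wells for no effect and 2.5 mM tranylcypromine positive control for full effect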
CYP2C9 act: human CYP2C9 activators, primary screen, biochemical, luminescence. Cytochrome P450 2C9 (Homo sapiens), P11712. recombinant CYP2C9, luciferin-H conversion; stronger effect = higher value; factor 1 = untreated enzyme, 0 = blocked. activation factor at 5 µM. 1.4% of 96,000 active. AID 1024, 2008;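 active = activation factor of 2 or more for CYP2C9 at a 5 µM dose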;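 note: 0 = sulfaphenazole-blocked wells and 1 = vehicle-only wells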
Ecoli WT expand: growth inhibitors of wild-type E. coli, primary screen, strain BW25113, expanded library, OD600; OD600 absorbance; growth inhibition, % at 100 µM; 0.15% of 98,000 active; AID 710, 2007;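 active = growth inhibition above about 50% at one test dose, limit read from the data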;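 note: growth measured after 20 h incubation at 37 °C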
CYP2C9 inh: blockers of cytochrome P450 2C9 activity – biochemical, luminescence, ADME assay, primary screen; CYP2C9 Supersomes, luciferin-H conversion; inhibition, % at 5 µM; 20% of 96,000 active; AID 777, 2007;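 active = blocking of liver enzyme CYP2C9 beyond about 50% at 5 µM, limit read from the data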
Ecoli tolC: growth inhibitors of E. coli tolC mutant, primary screen, strain BW25113 ΔtolC::kan, 384-well; OD615; AID 573, 2007; 2.2% of 65,000 active; growth inhibition, % at 10 µM (by protocol);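 active = growth inhibition at or above a cutoff equal to the mean over every tested compound plus 3 SD, cut at about 60% in these data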;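 note: growth measured after 20 h incubation at 37 °C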
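Test system: tolC-deleted E. coli BW25113; medium: LB with kanamycin 50 µg/mL; compound: single-point testing at 10 µM; incubation: 20 h compound exposure of bacteria at 37 °C; signal: OD at 615 nm; evaluation: growth inhibition in percent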
Active calls of the source: *; . = no result given.

SMILES	CYP2C19 activ	CYP2C19 inh	CYP2C9 act	Ecoli WT expand	CYP2C9 inh	Ecoli tolC
O=C(c1ccc(C(F)(F)F)cc1)c1c[nH]c(C(=O)NCCCn2ccnc2)c1	0	95*	0.1	8	88*	.
CN(Cc1ccccc1)C(=O)CSc1nnc(-c2ccco2)n1-c1ccccc1	0.8	23	0.8	5	18	-3
COC(=O)c1c(-n2cnnn2)sc(C)c1C	0.9	10	1	2	2	11
O=C(NCc1ccc2c(c1)OCO2)c1cccc(N2CCCC2=O)c1	0.3	69*	0.4	6	61*	-4
CC(C)CCn1c(CN2CCN(c3cccc(Cl)c3)CC2)nc2c1c(=O)n(C)c(=O)n2C	.	.	.	.	.	22
O=C(CSc1nccc(-c2ccc(Br)cc2)n1)NCCc1ccccc1	0.4	62*	0.5	-3	47	.
Cc1ccccc1NC(=O)c1ccc2c(c1)OCCO2	1.1	-7	1.1	4	-11	.
COc1ccccc1S(=O)(=O)Cc1ccc(C(=O)NCc2cccnc2)o1	0.8	23	0.7	-7	30	-20
CC(C)C1CC(O)(C2(O)CCCCC2)ON1 (stereo not drawn)	1.1	-13	1.1	1	-7	-14
COC(=O)[C@@H](NC(=O)N1CCN(c2cccc(C(F)(F)F)c2)CC1)C(C)C	0.5	53*	1.6	10	-58	13
CN(C1CCCCC1)S(=O)(=O)c1ccc(NC(=O)c2ccco2)cc1	0.8	24	0.6	1	44	36
CCOC(=O)Cn1cc(C(=O)c2ccco2)c2ccccc21	0.2	81*	0.2	0	84*	13
Cc1cc(N2C(=O)C(=O)/C(=C(/O)c3ccc(F)cc3)C2c2ccc(Cl)cc2)no1 (stereo not drawn)	1	3	0.4	5	57*	11
O=c1c(-c2ccc(F)cc2)coc2c3c(ccc12)OCCO3	0.9	12	1	1	4	-3
Cc1ccccc1Cc1c(C)nc2c(C(=O)NCc3ccco3)cnn2c1C	0.4	56*	0.1	-4	87*	31
CCOc1ccccc1C1C(C#N)=C(N)Oc2n[nH]c(CC)c21 (stereo not drawn)	0.6	41	0.7	10	33	-5
Brc1ccc(-c2cn3c(n2)CCc2ccc4cccnc4c2-3)cc1	0.9	5	1	-4	4	.
CCOc1ccc2[nH]c3c(N4CCN(c5ccccn5)CC4)ncnc3c2c1	0.2	80*	0.3	-11	69*	66*
COc1cccc(-c2nn3c(-c4ccccn4)nnc3s2)c1	0.5	52*	0.6	4	36	19
Cc1ccc(C)c(N2CCN(S(=O)(=O)c3ccc4c(c3)CCC(=O)N4)CC2)c1	0.7	35	0.2	0	78*	18
CCn1c(SCC(=O)N2CCCc3ccccc32)nnc1-c1cccs1	0.8	20	1.2	-1	-24	-8
CCOC(=O)C1Cc2c([nH]c3ccccc23)C(C)N1 (stereo not drawn)	0.2	82*	1.1	2	-11	18
O=S(=O)(NCCc1csc(-c2cccnc2)n1)c1ccc2c(c1)OCCO2	0.5	51*	0.7	0	30	9
COc1cc(OC)c(Cl)cc1N	0.8	24	0.8	12	22	5
CCOc1ccc(NC(=O)CN(c2cccc(C(F)(F)F)c2)S(C)(=O)=O)cc1	0.2	85*	0.3	-3	72*	.
SMILES	CYP2C19 activ	CYP2C19 inh	CYP2C9 act	Ecoli WT expand	CYP2C9 inh	Ecoli tolC
c1ccc(SCCOCCn2cncn2)cc1	0.2	78*	0.8	6	19	-20
Cn1c(=O)oc2cc(S(=O)(=O)N3CCCC(C(=O)Nc4ccc5c(c4)OCCO5)C3)ccc21 (stereo not drawn)	0.7	27	0.9	-12	9	16
CCOc1cc(C)c(Cl)cc1S(=O)(=O)NCC1CCCO1 (stereo not drawn)	0.1	90*	1.2	13	-25	4
OCC1(C2=NOC(O)(C(F)(F)F)C2)CCCCC1 (stereo not drawn)	0.9	12	0.6	-1	37	-22
COc1ccc(NC(=O)N2CCN(c3cccc(C(F)(F)F)c3)CC2)cc1OC	1	-4	1.4	-4	-37	.
COC(=O)C1CCN(C(=O)C2CCCCC2)CC1	0.3	66*	0.8	8	22	-3
N#Cc1ccccc1NC(=O)CC1CCCCC1	0.4	58*	1	-1	0	.
O=C(CN1C(=O)c2ccccc2S1(=O)=O)NCCSc1ccccc1	0.2	79*	0.4	2	64*	-13
COc1ccc(S(=O)(=O)N2CCN(Cc3ccccc3)CC2)cc1	0.1	89*	1.1	8	-11	22
COc1ccc(C(C)NC(=O)c2ccccc2)cc1 (stereo not drawn)	0.3	75*	0.9	-5	5	.
Cn1cccc1Cc1nnc(SCC(=O)Nc2ccc3c(c2)OCCO3)n1CCc1ccccc1	0.5	48	0.6	0	38	10
O=C(CSc1nnc2c(n1)[nH]c1ccccc12)Nc1ccc2c(c1)OCO2	1	5	0.4	-15	64*	.
COc1ccc(CCNC(=O)CS(=O)Cc2nc(-c3cccs3)oc2C)cc1OC (stereo not drawn)	1	-1	0.9	10	8	5
C/C(=C\C(=O)C(F)(F)F)Nc1ccc(C(F)(F)F)cc1	1	4	1	1	2	.
Cc1cc(C)nc(SCC(=O)Oc2ccc3oc(=O)cc(C)c3c2)n1	1	0	2.5*	18	-152	6
CCn1c2ccccc2c2nc3cc(S(=O)(=O)N4CCOCC4)ccc3nc21	0.8	22	0.2	-2	85*	8
CC(C)CCOP(=O)(c1ccc(N(C)C)cc1)C(O)c1ccccc1F (stereo not drawn)	0.3	74*	0.5	7	48	24
COc1ccc(-c2nc(NC(=O)C3CCN(c4nc5ccccc5o4)CC3)sc2C)cc1	0.7	29	0.5	-6	51*	6
Cc1ccc(CNn2cnnc2SCC(=O)NC(C)(C)C)cc1	0.9	14	0.9	-2	8	-2
CC(=O)Oc1ccc2oc(=O)c3c(c2c1)CCCN3C(=O)CN1CCN(c2ncccn2)CC1	0.8	17	0.8	22	20	3
